Among all 330,000 compounds or so, about 300 (0.091%) were called active.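 Rule for the calls: active = percent activation above the screen-wide mean plus 3 SD (cut at about 25% in these data); inactive = the rest.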 This excerpt belongs to a sample that is enriched for actives.
The compounds below were run against Caspase-7 (Homo sapiens) (UniProt P55210) (assay: procaspase-7 activators, primary screen, counter-screen for procaspase-3 activator project, biochemical, absorbance, HTS, human (AID 463210)). Conditions: recombinant procaspase-7, Ac-DEVD-pNA absorbance 405 nm; at 8.5 µM; stronger effect = higher value; D23A/D198A/D206A triple mutant, cannot self-cleave; scale: DMSO 0, 5 µM enzyme 100.
Caspase-7 (Homo sapiens), sequence (P55210 whole entry D23A/D198A/D206A): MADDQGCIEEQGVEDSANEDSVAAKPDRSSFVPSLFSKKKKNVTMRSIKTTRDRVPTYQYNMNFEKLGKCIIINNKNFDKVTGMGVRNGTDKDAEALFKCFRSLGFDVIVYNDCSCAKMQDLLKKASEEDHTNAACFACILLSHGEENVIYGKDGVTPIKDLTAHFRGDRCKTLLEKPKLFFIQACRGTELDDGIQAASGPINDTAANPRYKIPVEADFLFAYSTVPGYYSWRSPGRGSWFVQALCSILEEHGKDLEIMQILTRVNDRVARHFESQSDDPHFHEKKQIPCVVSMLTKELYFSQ
Outline: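 Assay system – Uncleavable procaspase-7 mutant enzyme · Quantity – 2 µM procaspase-7 mutant as dispensed · Times – 1 h preincubation, 2 h reaction · Dosing – single nominal 8.5 µM compound dose, 0.8% DMSO final · Buffer or medium – Zinc-free 50 mM HEPES buffer, pH 7.4, with NaCl and Triton X-100 · Detection – Epi-absorbance of released pNA at 405 nm, two timepoints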
For COc1cc(N=Cc2c(O)c3ccccc3oc2=O)c(OC)cc1Cl, the activation was 14.3% (inactive).
With S=C(Nc1ccc(Br)cc1)NC1CCN(Cc2ccccc2)CC1 the activation was -4.11% (inactive).
Cc1cccc(-n2c(SCC(=O)Nc3cccc(S(=O)(=O)NC4=NCCCCC4)c3)nc3ccccc3c2=O)c1C was tested, and the activation was -0.51% (inactive).
CCCNC(=S)N1CCCC(c2nc3ccccc3[nH]2)C1 (stereo not drawn) was tested, and the activation was 6.91% (inactive).
For COc1ccc(/C=N/Nc2ccccc2C(=O)O)cc1, the activation was -19.5% (inactive).
With CC1CCN(C(=O)Cn2nnnc2CN2CCOCC2)CC1 the activation was 0.88% (inactive).
CN1CCN(C(=O)C2=C[C@H](c3ccc4c(c3)OCO4)C[C@H](OCc3ccc(CO)cc3)O2)CC1 was tested, and the activation was 0.27% (inactive).
For Cc1ccc2c(C)c(C(=O)N3CCN(c4ccncc4)CC3)oc2c1C, the activation was 0% (inactive).
For O=C(COc1cccc2c1CCNC2=O)NC1CCCCC1, the activation was -3.37% (inactive).
With CCCCCc1nnc(NC(=O)c2ccc(=O)n(C)n2)s1 the activation was 9.59% (inactive).
For COc1ccccc1CNC(=O)CN1CCC(n2cnc3cc(F)ccc32)CC1, the activation was -8.61% (inactive).
For Cc1ccc(S(=O)(=O)N2C[C@@H]3CCCC[C@@H]3[C@@H](C)[C@H]2c2cn(Cc3ccccc3)c3ccc(F)cc23)cc1, the activation was 6.02% (inactive).
COc1cccc(CNC(=O)CN(C)S(=O)(=O)c2ccc3c(c2)c(=O)n(C)c(=O)n3C)c1 was tested, and the activation was 3.47% (inactive).
For CC(C(=O)N1CCN(c2ccccc2F)CC1)c1ccc([N+](=O)[O-])cc1 (stereo not drawn), the activation was -5.29% (inactive).
With CC(CCc1ccccc1)NC(=O)COC(=O)c1ccc(F)cc1 (stereo not drawn) the activation was 4.27% (inactive).
In the case of COCC1CCCN(C(=O)c2ccc3oc(C(C)C)nc3c2)C1 (stereo not drawn), the activation is reported as -9.62% (inactive).
With Cc1ncn2cc(-c3ccc(Cl)cc3Cl)[nH]c(=O)c12 the activation was 10.9% (inactive).
For O=C(Nc1cccc2c1CCCC2)c1ccc(F)cc1, the activation was 7.3% (inactive).
For COc1ccc(/C=N/Nc2nc(-c3ccc(C)cc3)c(C#N)c(=O)[nH]2)cc1, the activation was 1.13% (inactive).
For CCN(CC)c1ccc2oc(=O)c(C)nc2c1, the activation was 40.2% (active).
For CCNS(=O)(=O)c1ccc(NC(=O)c2cncc(Br)c2)cc1, the activation was 3.96% (inactive).
For O=c1cc(CN2CCN(S(=O)(=O)/C=C/c3ccccc3)CC2)c2ccc(O)cc2o1, the activation was 17.5% (inactive).
With COc1ccccc1N1CCN(c2nc(C)cc(=O)[nH]2)CC1 the activation was 14.3% (inactive).
For CSCc1cc(N2CCOCC2)nc(SCc2ccc(Cl)cc2Cl)n1, the activation was -1.6% (inactive).
In the case of O=C(NCCS(=O)(=O)N1CCN(c2ccccc2F)CC1)c1ccc(Br)o1, the activation is reported as 10.8% (inactive).
In the case of Cc1c(C(=O)N(Cc2ccccc2)Cc2cccnc2)cnn1-c1ccc(F)cc1, the activation is reported as 3.32% (inactive).
CCc1nnc(NC(=O)[C@@H](NC(=O)c2cccc(C)c2)C(C)C)s1 was tested, and the activation was -9.68% (inactive).
With CN(C(=O)CCNC(=O)Cn1ccc2ccccc2c1=O)c1ccc(Br)cc1 the activation was 4.82% (inactive).
Cc1ccccc1N(C(=O)CNC(=O)c1cccs1)C(C(=O)NC1CCCC1)c1ccncc1 (stereo not drawn) was tested, and the activation was 2.19% (inactive).
For COc1ccc(COCCN2CCN(S(=O)(=O)c3ccccc3)CCC2=O)cc1, the activation was -12.7% (inactive).
In the case of CCCS(=O)(=O)N1CCC(C(=O)NCCc2ccc(OC)c(OC)c2)CC1, the activation is reported as 5.54% (inactive).
Cn1nc(C(F)(F)F)c(-c2ccc(F)cc2)c1NC(=O)CSCC(=O)O was tested, and the activation was 3.17% (inactive).
With C=CCN(C(=O)Nc1ccc2oc(C)nc2c1)c1ccccc1 the activation was -21.8% (inactive).
CC1(C)Cc2c(C#N)c(SCc3nc4ccccc4[nH]3)nc(N3CCOCC3)c2CO1 was tested, and the activation was 33% (active).
For CC1(c2nnc(Cc3ccccc3)o2)CC(c2ccccc2F)=NO1 (stereo not drawn), the activation was -4.57% (inactive).
COc1ccc(NC(=O)C2CCN(S(=O)(=O)c3ccc4[nH]c(=O)oc4c3)CC2)c(OC)c1 was tested, and the activation was -1.26% (inactive).
For Nc1cccc2c1C(=O)N(Cc1nnc(-c3ccccc3Br)o1)C2=O, the activation was 64.5% (active).
With COc1ccccc1N1CCN(C(=O)c2cn(-c3ccccc3)nc2-c2cccnc2)CC1 the activation was 6.33% (inactive).
In the case of CCN(CC)c1ccc(C(=O)Nn2c(C)nc3ccccc3c2=O)cc1, the activation is reported as -1.52% (inactive).
For COC(=O)c1ccc(CN2CCN(CCCc3ccccc3)C(CCO)C2)cc1 (stereo not drawn), the activation was 2.25% (inactive).
With CCOc1cc(C(=O)OCC(=O)Nc2cccc(C)c2)ccc1OCC(=O)N1CCOCC1 the activation was 15.3% (inactive).
CNS(=O)(=O)c1cccc(C(=O)NCC2CCCCC2)c1 was tested, and the activation was 1.69% (inactive).
CC1(C)C(C=C(Cl)Cl)C1C(=O)NC(O)C(=O)c1ccccc1 (stereo not drawn) was tested, and the activation was 6.56% (inactive).
For CN=C1SC(CC(=O)Nc2ccc(C(=O)O)cc2)C(=O)N1C (stereo not drawn), the activation was 1.33% (inactive).
COc1ccc(-c2sc3ccc(OC)cc3c2C#Cc2ccccn2)cc1 was tested, and the activation was 25.1% (inactive).
With CCOC(=O)C1=C(CN2CCc3ccccc32)NC(=O)NC1c1cc(C)ccc1C (stereo not drawn) the activation was 1.19% (inactive).
For O=C(NC1CCCC1)C(c1ccco1)N(C(=O)c1csnn1)c1ccccc1 (stereo not drawn), the activation was 6.3% (inactive).
In the case of O=C(Cc1coc2ccc3ccccc3c12)NCc1cccs1, the activation is reported as 9.96% (inactive).
With COc1ccc(S(=O)(=O)NCC2CCCN(C(=O)c3occc3C)C2)cc1 (stereo not drawn) the activation was -3.49% (inactive).
For O=S(=O)(NCCSc1ccccn1)c1ccc(Cl)cc1, the activation was -2.06% (inactive).
COc1ccc(C(O)(C2CCCCC2)C(CN2CCCC2)c2ccccc2)cc1 (stereo not drawn) was tested, and the activation was 0.02% (inactive).
With CCOC(=O)Cn1c2c(c(-c3ccccc3OC)cc1=O)CCCC2 the activation was 0.27% (inactive).
Cc1cc(C)c(S(=O)(=O)NCC2CCC(C(=O)NCc3ccc4c(c3)OCO4)CC2)c(C)c1 (stereo not drawn) was tested, and the activation was 10.5% (inactive).
In the case of O=c1cc(CO)oc(C(Nc2cccc(C(F)(F)F)c2)c2ccccn2)c1O (stereo not drawn), the activation is reported as -8.69% (inactive).
CN(CC(=O)Nc1ccccc1Cl)C(=O)c1ccccc1SCC(=O)N1CCCC1 was tested, and the activation was 5.38% (inactive).
For Cc1ccc(Cc2cncc(O)c2)cc1S(=O)(=O)O, the activation was 10.6% (inactive).
In the case of O=C(C[n+]1cc(-c2ccc(Cl)c(Cl)c2)n2c1CCC2)c1cccs1, the activation is reported as 5.63% (inactive).
In the case of COc1ccc(NC(=O)c2cccc3c2C(=O)N(CC2CCCO2)C3)cc1OC (stereo not drawn), the activation is reported as 9.62% (inactive).
CN(C)CCCSc1ccccc1NC(=O)/C=C/c1ccccc1 was tested, and the activation was 10.4% (inactive).
COc1ccc(S(=O)(=O)NCCOc2ccccc2)cc1F was tested, and the activation was -0.02% (inactive).
With COc1ccc(C2=NS(=O)(=O)N(C)C(C(=O)N(C)Cc3ccccc3)=C2)cc1 the activation was 1.33% (inactive).
Cc1ccc(CSCCNC(=O)CN(c2ccc(F)cc2)S(C)(=O)=O)cc1 was tested, and the activation was -2.84% (inactive).
CCN(C(=O)COC(=O)c1ccc(COc2ccc3c(C)cc(=O)oc3c2)cc1)C1CCS(=O)(=O)C1 (stereo not drawn) was tested, and the activation was 11% (inactive).
O=C(Cn1cncn1)N/N=C/c1c2ccccc2cc2ccccc12 was tested, and the activation was -18.1% (inactive).
In the case of CCOc1cc(C(=O)Nc2c(C)ccc3nsnc23)cc(OCC)c1OCC, the activation is reported as -0.81% (inactive).
In the case of CC(C)C(=O)N1CCN(c2nc(-c3ccccc3)c3c(c2C#N)CC(C)(C)OC3)CC1, the activation is reported as 12.1% (inactive).
COc1ccc(NC(=O)CNC(=O)Cn2ccc3ccccc3c2=O)c(OC)c1 was tested, and the activation was -4.04% (inactive).
In the case of O=C(NC1CCCC1)C(NS(=O)(=O)c1ccc(Br)s1)c1ccccc1 (stereo not drawn), the activation is reported as -4.82% (inactive).

Reference: PubChem BioAssay AID463210 (The Scripps Research Institute Molecular Screening Center, 2010)
